For 22 compounds, ECS ratio, IC50 and Inhibition results are on record in ChEMBL document CHEMBL1146641, “Synthesis of 3-O-acyl/3-benzylidene/3-hydrazone/3-hydrazine/17-carboxyacryloyl ester derivatives of betulinic acid as anti-angiogenic agents” (Bioorg Med Chem Lett, 2004).

Assay [1] deals with ECV-304. As to the kind of experiment: Ratio of IC50 against PA-1 ovary tumor cell line to IC50 of human endothelial ECV304 cell line. The class given is functional, Female gonad. A digest of the protocol:
(§1)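 Endothelial selectivity ratio = IC50 on the tumor line / IC50 on ECV304. […] Wells in triplicate, experiments in triplicate, mean IC50 used. Ratio <10 rated low, 10–20 moderate, >20 high.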

Assay [2] in a line: Ratio of IC50 against DU145 prostate tumor cell line to IC50 of human endothelial ECV304 cell line. The class given is functional, ECV-304. A digest of the protocol:
as §1

Assay [3] relates to ECV-304. As to the kind of experiment: Cytotoxic activity against ECV304 (human endothelial) cell line. Format: functional, cell-based. A digest of the protocol:
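1.5 × 10⁴ cells exposed 72 h to compounds in DMSO (final DMSO <0.1%) at 0.5–4 µg/mL, in triplicate wells. Viability read by MTT. Experiment repeated three times; mean IC50 (half-maximal cytotoxicity) reported.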

Assay [4] is described as follows: Ratio of IC50 against HT-29 colon tumor cell line to IC50 of human endothelial ECV304 cell line. Format: functional. A digest of the protocol: as §1
Assay [5] can be described thus: Ratio of IC50 against L132 Lung tumor cell line to IC50 of human endothelial ECV304 cell line. The class given is functional. A digest of the protocol: as §1
Assay [6] has as its system ECV-304. As to the kind of experiment: Inhibition of tube-like structure formation in ECV304 (human endothelial) cell line. The class given is functional.

Each structure is given as a SMILES string. ≈ marks a conversion by molar mass, not a printed value.

For `CC(C)[C@@H]1CC[C@]2(C(=O)O)CC[C@]3(C)C(CCC4[C@@]5(C)CC[C@H](OC(=O)c6ccccc6C(F)(F)F)C(C)(C)C5CC[C@]43C)C12` (stereo not given in full), the ECS ratio is more than 1.53 in the assay on ECV-304 [1], more than 1.5 in assay [2], 3.84 in assay [4] and 1.5 in assay [5]. The compound also yielded an IC50 in the assay with ECV-304 [3] of 2.6 µg/mL (≈ 4.12 µM).

As for `C=CC(=O)OC(=O)[C@]12CC[C@@H](C(=C)C)C1C1CCC3[C@@]4(C)CC[C@H](O)C(C)(C)C4CC[C@@]3(C)[C@]1(C)CC2` (stereo not given in full), the ECS ratio with ECV-304 [1] is reported as more than 1; in assay [2], more than 2.5; in assay [4], 2.5; in assay [5], 0.43. The compound further came in with an IC50 in the assay with ECV-304 [3] of 4 µg/mL (≈ 7.83 µM).

With `COc1ccc(N/N=C2\CC[C@@]3(C)C(CC[C@]4(C)C3CCC3C5[C@H](C(C)C)CC[C@]5(C(=O)O)CC[C@]34C)C2(C)C)cc1` (stereo not given in full), the IC50 in the assay with ECV-304 [3] is less than 4 µg/mL.

For the compound `CC(C)[C@@H]1CC[C@]2(C(=O)O)CC[C@]3(C)C(CCC4[C@@]5(C)CCC(/N=C/c6ccc(F)cc6F)C(C)(C)C5CC[C@]43C)C12` (stereo not given in full), the ECS ratio with ECV-304 [1] amounted to 0.54; in assay [2], 1.04; in assay [4], 2.04; in assay [5], 1.4. The compound also gave an IC50 in the assay on ECV-304 [3] of 2.4 µg/mL (≈ 4.12 µM). This compound also came in with an Inhibition in the assay with ECV-304 [6] of 48%.

Take `CC(C)[C@@H]1CC[C@]2(C(=O)O)CC[C@]3(C)C(CCC4[C@@]5(C)CC[C@H](OC(=O)c6ccc(F)cc6F)C(C)(C)C5CC[C@]43C)C12` (stereo not given in full): the ECS ratio in the assay on ECV-304 [1] came out at 2.3; in assay [2], 3.5; in assay [4], 2.4; in assay [5], 1.5. In addition, inhibition in the assay with ECV-304 [3] was half-maximal at 0.7 µg/mL (≈ 1.17 µM) (IC50). In addition, in the assay with ECV-304 [6], the Inhibition is 20%.

Compound `CC(C)[C@@H]1CC[C@]2(C(=O)O)CC[C@]3(C)C(CCC4[C@@]5(C)CC[C@H](O)C(C)(C)C5CC[C@]43C)C12` (stereo not given in full) [DIHYDROBETULINIC ACID] came in with an IC50 with ECV-304 [3] of less than 4 µg/mL.

For the compound `C=C(C)[C@@H]1CC[C@]2(C(=O)O)CC[C@]3(C)C(CCC4[C@@]5(C)CC[C@H](OC(=O)c6ccc(CCCCC)cc6)C(C)(C)C5CC[C@]43C)C12` (stereo not given in full), the ECS ratio in the assay with ECV-304 [1] was more than 2.1; in assay [2] it was 1.05; in assay [4] it was 1.84; in assay [5] it was 3.1. For the same compound, the IC50 with ECV-304 [3] turned out to be 1.9 µg/mL (≈ 3.01 µM).

In the assay with ECV-304 [3], `CC(C)[C@@H]1CC[C@]2(C(=O)O)CC[C@]3(C)C(CCC4[C@@]5(C)CCC(N)C(C)(C)C5CC[C@]43C)C12` (stereo not given in full) gave an IC50 of less than 4 µg/mL.

For the compound `CC(C)[C@@H]1CC[C@]2(C(=O)O)CC[C@]3(C)C(CCC4[C@@]5(C)CCC(/N=C/c6ccc(F)c(F)c6)C(C)(C)C5CC[C@]43C)C12` (stereo not given in full), the ECS ratio worked out at 3.7 in the assay with ECV-304 [1], 6.2 in assay [2], 11.4 in assay [4] and 7.1 in assay [5]. In the assay with ECV-304 [3], this compound returned an IC50 of 0.35 µg/mL (≈ 0.602 µM). Moreover, the Inhibition in the assay with ECV-304 [6] is on record as 32%.

Take `C=C(C)[C@@H]1CC[C@]2(C(=O)O)CC[C@]3(C)[C@H](CC[C@@H]4[C@@]5(C)CC[C@H](O)C(C)(C)[C@@H]5CC[C@]43C)[C@@H]12` [BETULINIC ACID]: the ECS ratio is listed as 3.2 in the assay with ECV-304 [1], 2.2 in assay [2] and 1 in assay [5]. In the assay on ECV-304 [3], this compound yielded an IC50 of 1.2 µg/mL (≈ 2.63 µM).

In the assay on ECV-304 [3], `CC(C)[C@@H]1CC[C@]2(C(=O)O)CC[C@]3(C)C(CCC4[C@@]5(C)CCC(=O)C(C)(C)C5CC[C@]43C)C12` (stereo not given in full) displayed an IC50 of less than 4 µg/mL.

Regarding `C=CC(=O)OC(=O)[C@]12CC[C@@H](C(C)C)C1C1CCC3[C@@]4(C)CC[C@H](O)C(C)(C)C4CC[C@@]3(C)[C@]1(C)CC2` (stereo not given in full), the ECS ratio is recorded as 0.75 in the assay on ECV-304 [1], more than 2 in assay [2], 5 in assay [4] and 2 in assay [5]. This compound yielded an IC50 with ECV-304 [3] of 2 µg/mL (≈ 3.9 µM).

Take `C=C(C)[C@@H]1CC[C@]2(C(=O)O)CC[C@]3(C)C(CCC4[C@@]5(C)CC[C@H](OC(=O)c6ccc(CCCCCCC)cc6)C(C)(C)C5CC[C@]43C)C12` (stereo not given in full): the ECS ratio is listed as more than 2.3 with ECV-304 [1], more than 5.8 in assay [2], more than 5.89 in assay [4] and 4.1 in assay [5]. The IC50 in the assay with ECV-304 [3] stood at 1.7 µg/mL (≈ 2.58 µM).

Regarding `CC(C)[C@@H]1CC[C@]2(C(=O)O)CC[C@]3(C)C(CCC4[C@@]5(C)CCC(NNc6ccccc6)C(C)(C)C5CC[C@]43C)C12` (stereo not given in full), the ECS ratio in the assay with ECV-304 [1] is recorded as 7; in assay [2], 19.8; in assay [4], 3.5; in assay [5], 1.6. Moreover, the IC50 in the assay with ECV-304 [3] stood at 0.5 µg/mL (≈ 0.911 µM).

As to `C=C(C)[C@@H]1CC[C@]2(C(=O)O)CC[C@]3(C)C(CCC4[C@@]5(C)CC[C@H](OC(=O)Cc6cc(OC)ccc6OC)C(C)(C)C5CC[C@]43C)C12` (stereo not given in full), the ECS ratio in assay [2] is listed as 0.55; in assay [4], more than 5.6; in assay [5], 2.5. This compound also registered an IC50 in the assay with ECV-304 [3] of 1.8 µg/mL (≈ 2.84 µM).

On to `CC(C)[C@@H]1CC[C@]2(C(=O)O)CC[C@]3(C)C(CCC4[C@@]5(C)CC/C(=N\O)C(C)(C)C5CC[C@]43C)C12` (stereo not given in full), for which the IC50 in the assay on ECV-304 [3] is less than 4 µg/mL.

With `C=C(C)[C@@H]1CC[C@]2(C(=O)O)CC[C@]3(C)C(CCC4[C@@]5(C)CC/C(=N\Nc6ccccc6)C(C)(C)C5CC[C@]43C)C12` (stereo not given in full), the ECS ratio worked out at 2.08 in the assay on ECV-304 [1], 2.7 in assay [2], 4.2 in assay [4] and 1.9 in assay [5]. Further, it took 2.4 µg/mL (≈ 4.41 µM) to reach half-maximal inhibition with ECV-304 [3] (IC50).

In the case of `CC(C)[C@@H]1CC[C@]2(C(=O)O)CC[C@]3(C)C(CCC4[C@@]5(C)CC/C(=N\Nc6ccccc6)C(C)(C)C5CC[C@]43C)C12` (stereo not given in full), the IC50 in the assay with ECV-304 [3] is less than 4 µg/mL.

For `COc1ccc(NNC2CC[C@@]3(C)C(CC[C@]4(C)C3CCC3C5[C@H](C(C)C)CC[C@]5(C(=O)O)CC[C@]34C)C2(C)C)cc1` (stereo not given in full), the results for the ECS ratio in assay [2] and in assay [4] were 21.1 and 0.87, respectively. Moreover, the IC50 with ECV-304 [3] came out at 0.4 µg/mL (≈ 0.691 µM).

In turn, `C=C(C)[C@@H]1CC[C@]2(C(=O)O)CC[C@]3(C)[C@H](CC[C@@H]4[C@@]5(C)CCC(=O)C(C)(C)[C@@H]5CC[C@]43C)[C@@H]12` [BETUNOLIC ACID] gave an IC50 in the assay with ECV-304 [3] of less than 4 µg/mL.

Turning to `C=C(C)[C@@H]1CC[C@]2(C(=O)O)CC[C@]3(C)C(CCC4[C@@]5(C)CC[C@H](OC(=O)c6cccc(C(F)(F)F)c6)C(C)(C)C5CC[C@]43C)C12` (stereo not given in full), the ECS ratio in the assay on ECV-304 [1] is more than 4.4; in assay [2], more than 11.1; in assay [4], more than 11.1; in assay [5], 3. This compound yielded an IC50 in the assay with ECV-304 [3] of 0.9 µg/mL (≈ 1.43 µM).

For the compound `CC(C)[C@@H]1CC[C@]2(C(=O)O)CC[C@]3(C)C(CCC4[C@@]5(C)CC[C@H](OC(=O)c6cc(F)cc(F)c6)C(C)(C)C5CC[C@]43C)C12` (stereo not given in full), the results for the ECS ratio in assay [2], in assay [4] and in assay [5] were 4.5, more than 14.3 and 1.7, respectively. In the assay with ECV-304 [3], this compound returned an IC50 of 0.7 µg/mL (≈ 1.17 µM).
